According to PMC10749586 (Nature, 2023):
Where two headings read alike, the source gives them in different places.

What was measured:
KARPAS422 cells [1] = assay: Cell viability; format: cell-based, human; details: for fold less-effective cell killing than TCIP1: JQ1 and BI3812 added separately or together, 72 h
SUDHL5 cells = assay: Cell viability in SUDHL5 cells with or without serum starvation; format: cell-based, human
In short: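 SUDHL5 cells were arrested in G0/G1 by serum starvation, or left unstarved, before test compound addition. Viability was read with PrestoBlue resazurin reagent (1.5 h, fluorescence 560/590 nm). Signal was background-subtracted and normalized to DMSO-treated cells. n = 3 biological replicates, mean ± s.d.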

BCL6 reporter = BCL6 reporter assay in KARPAS422 cells; format: cell-based, human; details: read-out: EC50 of BCL6 reporter activation, 8 h
In short: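 KARPAS422 cells were lentivirally transduced with the BCL6 reporter construct and selected. They were then treated with test compound for 8 h, washed in 2.5% FBS/PBS, stained with 7-AAD (1:250 v/v) for live/dead and analysed by flow cytometry. A GFP-positive gate was set from non-transduced cells. The FITC histogram area past threshold, over live cells, was normalized to DMSO.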

BRD4(BD1) = BRD4(BD1) (Homo sapiens, UniProt O60885); assay: ITC binary titration, TCIP1 and BRD4; format: binding; details: read-out: Kd of BRD4-TCIP1 (binary)
[2] = molecular target: BRD4(BD1)-TCIP1-BCL6(BTB) ternary complex (Homo sapiens, UniProt O60885+P41182, C67R/C84N/C8Q); assay: Biolayer interferometry of ternary complex; format: binding
In short: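 Biolayer interferometry used biotinylated BCL6(BTB)-AviTag (100 nM) loaded on streptavidin tips. Wells held tag-cleaved BRD4(BD1) (50 µM, excess) with test compound titrated from 5.5 nM to 12 µM, at 25 °C. Steps were 300 s association, 300 s dissociation and 30 s baseline. Off-rate came from dissociation curves at 7–8 doses, n = 3 independent replicates, mean ± s.d.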

[3] = tested on: primary human tonsillar lymphocytes; assay: Cell viability of primary human tonsillar lymphocytes; format: cell-based; details: read-out: EC50 of cell viability, 72 h
[4] = Mouse tolerability and pharmacokinetic study; format: in vivo; details: 10 mg kg^−1 i.p. once daily for 5 days, C57BL/6 mice
[5] = tested on: BRD4 / Pol II / H3K27ac chromatin occupancy; assay: ChIP-seq; format: cell-based, human
In short: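 KARPAS422 cells (30 million) received test compound or DMSO, then were crosslinked with 1% formaldehyde for 12 min and quenched with 0.125 M glycine. Nuclei were prepared and immunoprecipitated overnight at 4 °C. Chromatin input was 50 µg for Pol II Ser2/Ser5 phos and 25 µg for H3K27ac, with Drosophila spike-in. Differential peaks: Wald test, Benjamini–Hochberg, padj ≤ 0.05, |log2| ≥ 0.5.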

[6] = tested on: KARPAS422 cells gene expression; assay: RNA sequencing in KARPAS422 cells; format: cell-based, human
[7] = tested on: MYC, p21, FOXO3, BCL6, BRD4 protein levels; assay: Western blots of target proteins in DLBCL cells; format: cell-based, human
In short: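 Cells plated at 1 M ml−1 were treated with test compound (e.g., 20 h in KARPAS422). Two million cells were lysed on ice in RIPA (pH 8, 1% SDS, 1 mM DTT) with benzonase for 20 min. Lysates were cleared at 14,000g for 10 min at 4 °C and quantified by Bradford. Immunoblots probed BCL6, BRD4, BCL2, p53, MYC, FOXO3 and p21, with GAPDH as loading control.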

KARPAS422 cells [8] = assay: Annexin V apoptosis assay; format: cell-based, human
In short: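 KARPAS422 cells (500,000, plated at 1 M ml−1) were exposed to test compound for the stated times and doses, then harvested on ice and washed twice. They were stained with 7-AAD plus FITC-annexin V for 15 min at room temperature and read immediately by flow cytometry. Gates came from single-stain and no-stain controls. Kinetics used 2–6 biological replicates, mean ± s.d.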

KARPAS422 cells [9] = assay: Cell cycle and TUNEL analysis; format: cell-based, human; details: cell-cycle analysis with TUNEL; 100 nM, 24 h
OCILY19 cells = assay: Cell viability of OCILY19 cells; format: cell-based, human; details: OCILY19, no detectable BCL6
DLBCL cell lines = assay: Cell viability; format: cell-based, human; details: titrated against constant TCIP1 that kills 50–95% of cells within 72 h
[10] = tested on: MYC, p21, FOXO3, BCL6, BRD4 protein levels; details: BET/BRD4 inhibitor; cited from earlier work
[11] = 2 h, 10 nM, out of 51,678 consensus peaks

CNC(=O)COc1cc2cc(Nc3nc(N4CCC(C(=O)NCCCCCCCNC(=O)C[C@@H]5N=C(c6ccc(Cl)cc6)c6c(sc(C)c6C)-n6c(C)nnc65)CC4)ncc3Cl)cc(OC)c2n(C)c1=O [TCIP1]
EC50 (KARPAS422 cells [1]; read-out: EC50 of cell viability, KARPAS422, 72 h after addition of drug): 1.3 nM
EC50 (SUDHL5 cells; read-out: EC50 of cell viability after G0/G1 arrest, SUDHL5, serum starvation): 0.25 nM
EC50 (SUDHL5 cells; read-out: EC50 of cell viability without arrest, SUDHL5, no serum starvation): 3.2 nM
EC50 (BCL6 reporter): 5 nM
Kd (BRD4(BD1)): 5080 nM
off-rate of ternary complex [2]: 26 ms^−1
EC50 [3]: ~210 nM
body weight change [4]: no significant changes in mouse body weight
histology (haematoxylin and eosin) of lung and spleen [4]: did not reveal noticeable abnormalities
H3K27ac peaks decreased [5, 11]: 70 peaks
H3K27ac peaks increased [5, 11]: 126 peaks
increase of BRD4 binding over genomic BCL6-binding sites ([5]; ChIP-seq): 50%
BRD4 levels increase at promoters of upregulated genes ([5]; ChIP-seq, 1 h of TCIP1 addition): approximately 150%
number of genes induced at early timepoints ([6]; 10 nM, 1, 2 and 4 h, KARPAS422): approximately 140 genes
number of genes with increased expression ([6]; 10 nM, 20 h, KARPAS422): 1,654 genes
number of genes with reduced expression ([6]; 10 nM, 20 h, KARPAS422): 1,347 genes
time to upregulation of the long isoform of BCL6 mRNA ([6]; RT-qPCR, 10 nM): 1 to 2 h
time to FOXO3 activation ([7]; 10 nM): ≤ 2 h
effect on BRD4 protein levels ([7]; 20 h, KARPAS422): did not change substantially
time to reduction of MYC protein levels ([7]; after addition of drug): ≤ 2 h
concentration from which MYC levels are reduced ([7]; western blot, DLBCL cells): less than 1 nM
concentration that activates FOXO3 ([7]; western blot, DLBCL cells): 0.5 nM
concentration inducing the BCL6L isoform ([7]; western blot, Fig. 4k): ≤ 1 nM
time to detectable apoptosis (KARPAS422 cells [8]): 4 to 8 h
cell-cycle effect (KARPAS422 cells [9]): induced both a G1/S and G2/M block in the cell cycle
response in cell viability (OCILY19 cells): little or no response compared with controls

CNC(=O)COc1cc2cc(Nc3nc(N4CCC(C(=O)N(C)C)CC4)ncc3Cl)cc(OC)c2n(C)c1=O [BI3812]
fold less-effective cell killing than TCIP1 (KARPAS422 cells [1]): 100–1,000 fold
rescue of TCIP1-induced cell death by competitive titration (DLBCL cell lines): prevented death by TCIP1

Cc1sc2c(c1C)C(c1ccc(Cl)cc1)=N[C@@H](CC(=O)OC(C)(C)C)c1nnc(C)n1-2 [JQ1]
fold less-effective cell killing than TCIP1 (KARPAS422 cells [1]): 100–1,000 fold
rescue of TCIP1-induced cell death by competitive titration (DLBCL cell lines): prevented death by TCIP1
drug level at which MYC expression is reduced [10]: 500 nM
